HSF1 inhib – HSF1 inhibition; hit rate 0.77% among 300,000; activity change, negative = inhibition, % at 7.5 µM (by protocol); NIH3T3-HGL HSE-luciferase, MG132-induced, luminescence 8 h; hits give low values; AID 2098;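 active = more than half of replicate wells show activity change below -50%, luminescence cut by over half; inconclusive = some wells, but at most half, below -50%; inactive = no replicate well below -50%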;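 also: luciferase reports HSF-1 transcriptional activity via heat shock element; 0% = median of DMSO wells and -100% = zero luminescence signal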
Hsp70 act – Hsp70 transcriptional activation, primary screen | HeLa Hsp70 promoter luciferase reporter, luminescence; scaled: vehicle 0, proteasome-inhibitor control 100% | hit rate 0.04% among 200,000 | activation, % at 10 µM;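 active = activation above the mean across all tested compounds plus 3 SD, cutoff set per campaign, cut at about 5.5% in these data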;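 also: 100% = MG132 at 30 µM as the positive control and 0% = DMSO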
L major viab – inhibitors of Leishmania major promastigote growth | Leishmania major promastigotes, resazurin fluorescence viability | inhibition, % at 10 µM | hit rate 9% among 200,000 | AID 1063; in the data active = inhibition above about 50%;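 also: promastigotes grown with compound for 44 hours at 28 °C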
T cruzi repl – blocks replication of Trypanosoma cruzi | T. cruzi beta-gal in NIH3T3, luminescence, 90 h | inhibition, % (concentration not given with the values) | hit rate 1.4% among 300,000 | AID 1885;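 active = mean inhibition across valid replicates above about 55%, limit read from the data; inconclusive = mean below that limit but half or more replicates reach it; inactive = mean below it, under half of replicates reach it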;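 also: signal also drops with host cell toxicity which is not excluded here; 0% = plate median of DMSO wells and 100% = zero luminescence signal; higher percent means less beta-gal luminescence so fewer parasites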
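assay system = mouse NIH/3T3 fibroblasts infected with β-gal-expressing T. cruzi Tulahuen C4 | input = 5,000 NIH/3T3 host cells per well | buffer or medium = DMEM plus 2% FBS | timing = 3 h host attachment, then at least 90 h co-culture | measured by = GalScreen luminescence, 60 min | evaluation = luminescence reflecting intracellular parasite burden, expressed as percent inhibition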
HSF-1 act – increases HSF-1 driven luciferase reporter signal; NIH3T3-HGL HSF-1 luciferase reporter, MG132, 8 h; 100% = twice DMSO control signal; activation, % at 9 µM; hit rate 1.7% among 300,000;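 active = mean replicate activation of at least 50% with a set share of replicates each reaching 50%; inconclusive = only one of those two conditions met; inactive = mean below 50% and too few replicates reaching it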;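 also: 0% = median of the neutral control wells and 100% = twice that signal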
* = called active by the depositor; ? = inconclusive; . = no result shown. This excerpt belongs to a sample that is enriched for hits.

SMILES	HSF1 inhib	Hsp70 act	L major viab	T cruzi repl	HSF-1 act
COc1ccccc1CCNC(=O)CSc1ccc(-c2cccs2)nn1	6.9	-0.3	19.0	-0.6	-7.9
Cc1cc(N=Cc2c(O)n(-c3ccc(C)c(C)c3)c(=O)c3ccccc23)no1	.	0.2	54.4*	.	.
O=C(c1cccc(Br)c1)N1CCN(c2cnn(-c3ccccc3)c(=O)c2Cl)CC1	0.9	-0.2	84.1*	2.8	-14.0
Cc1ccc(-c2nnc(Nc3ccc4c(c3)OCO4)c3ccccc23)cc1S(=O)(=O)NC(C)C	-0.6	-0.2	91.4*	38.2	-5.0
N#C/C(=C\c1ccc(N2CCCC2)c([N+](=O)[O-])c1)c1nc2ccccc2[nH]1	-9.8	-0.2	6.2	8.4	0.4
CCN(CC)S(=O)(=O)c1ccc(N2CCOCC2)c(NC(=O)C(=O)c2c(-c3ccccc3)cc3ccccn23)c1	10.1	-0.1	24.0	?	25.9
CC(OC(=O)CC1CCCCC1)C(=O)Nc1cccc(C#N)c1 (configuration not stated)	6.7	.	.	-0.5	17.1
CC1CCCN(CC(O)COCC2COc3ccccc3O2)C1 (configuration not stated)	-0.5	-0.1	85.9*	7.9	0.3
CCCOc1ccc(C(=O)Nc2nc(C)c(Cc3ccc4c(c3)OCO4)s2)cc1	-0.9	-0.1	63.7*	33.2	-15.4
COc1ccc(N2CCN(C(c3cccs3)c3nnnn3C3CCCC3)CC2)cc1 (configuration not stated)	2.8	0.4	20.3	19.5	12.2
Cc1ccc(N=Nc2c(N)nn3c(C)cc(C)nc23)cc1	-3.7	-0.1	-0.3	9.0	-1.3
CCOC(=O)c1c(C)[nH]c(C(=O)N/N=C\c2ccccc2Cl)c1C	1.6	-0.2	16.5	4.4	18.4
CC(C)c1ccc(NC(=O)COc2ccccn2)cc1	13.8	-0.1	1.3	55.8*	38.7
Cc1cccc(-n2ncc3c2CCCC3NC(=O)Cc2c(C)noc2C)c1C (configuration not stated)	-1.4	.	.	14.2	-12.4
Nc1nc(SCC(=O)Nc2ccccc2)nc2nc3c(cc12)CCCC3	17.2	-0.3	66.0*	3.4	43.6
O=C(Nc1nc2ccccc2s1)C1CCN(S(=O)(=O)c2cc([N+](=O)[O-])ccc2Cl)CC1	-3.9	.	.	58.5*	-12.7
Cn1c(=O)c2c(SCC(=O)N3CCCc4ccccc43)nc(C3CC3)nc2n(C)c1=O	-45.1	0.0	61.3*	17.2	-53.9
O=C(Nc1ccc(Cc2ccc(NC(=O)C3CC3)c(O)c2)cc1O)C1CC1	2.0	-0.1	51.9*	3.9	21.4
CCOc1cc(/C=N/NC(=O)CN(CCc2ccccc2)S(=O)(=O)c2ccc(NC(C)=O)cc2)ccc1O	-88.6*	0.0	24.6	22.1	-90.5
O=[N+]([O-])c1cccc(N=Cc2sc3ccccc3c2O)c1	27.6	-0.2	-3.9	-16.5	31.6
COc1ccc(-c2nc3ccc(C)cn3c2NCc2ccc3c(c2)OCO3)cc1	14.0	0.2	36.8	29.3	60.5*
CS(=O)(=O)c1ccc(C(=O)OCC(=O)NC(=O)C2CCCCC2)cc1[N+](=O)[O-]	41.6	-0.2	-2.7	-5.6	69.5*
O=c1c2ccccc2c(C=NCCCN2CCOCC2)c(O)n1Cc1ccc2c(c1)OCO2	5.9	-0.3	85.6*	32.1	-0.3
Cc1ccc(NC(=O)CSc2nnc(-c3cccnc3)n2CCN2CCCCC2)cc1	-6.2	-0.3	-3.6	-7.5	7.5
CC(=O)c1cc(CN2CCN(CCc3ccccc3)C(CCO)C2)cs1 (configuration not stated)	-5.5	-0.5	76.6*	14.3	-17.5
SMILES	HSF1 inhib	Hsp70 act	L major viab	T cruzi repl	HSF-1 act
COc1ccc(/C=C/C(=O)c2ccccc2)cc1COc1ccc(F)cc1	4.5	0.2	60.3*	3.2	3.4
Cc1cccc(C)c1N(CC(=O)Nc1cccc(N(C)S(C)(=O)=O)c1)S(C)(=O)=O	-0.3	-0.3	98.1*	-6.9	9.4
COc1cccc(C(c2nnnn2C(C)(C)C)N2CCN(C3CCCCC3)CC2)c1OC (configuration not stated)	-8.7	-0.5	39.7	-4.7	2.8
COc1ccc(N2C(=NC(=O)C3CCCO3)SC3CS(=O)(=O)CC32)cc1 (configuration not stated)	-3.8	.	.	8.6	2.4
Cc1c(C(=O)c2no[n+]([O-])c2C(=O)c2cnn(C)c2C)cnn1C	-94.3*	-0.4	-4.7	-5.5	-94.6
Cc1cc(C(=O)CSc2nnc(N)s2)c(C)n1Cc1cccs1	-9.9	-0.5	-2.5	-4.0	1.0
CCOC(=O)c1ccc(CNC(=O)c2cc(COc3ccccc3SC)on2)o1	-6.8	.	.	22.0	11.8
COc1cc2c(cc1OC)/C(=C/C(=O)c1ccccc1)NCC2	-3.8	.	.	-0.9	-10.9
N#CCCN(Cc1cccnc1)C(=S)Nc1ccccc1Cl	.	-0.3	22.7	.	.
O=C(/C=C/Nc1ccc([N+](=O)[O-])cc1Br)c1cccc2ccccc12	19.3	0.2	75.3*	18.0	51.3*
COc1ccc(CCN(C(=O)C(F)(F)F)C(C(=O)NC2CCCC2)c2cccs2)cc1OC (configuration not stated)	4.5	-0.2	59.4*	11.9	-12.3
CC(=O)Nc1ccc(S(=O)(=O)N(CC(=O)Nc2cc(C)on2)Cc2ccc(F)cc2)cc1	6.3	.	.	3.6	-10.6
Cc1csc(NC(=O)c2cc3c(s2)CCCCC3)n1	-5.7	-0.4	47.3	22.5	-1.9
COc1ccc2[nH]c(=O)c(COC(=O)c3ccco3)cc2c1	7.0	-0.1	-5.4	-7.1	10.2
O=C(/C=C/c1ccc(Cl)c([N+](=O)[O-])c1)Nc1ccc(NC(=O)c2ccco2)cc1	-2.3	-0.2	-0.5	-13.6	-3.1
O=C(CN1C(=O)CCC1=O)NNc1ccc2ccccc2c1	.	0.2	95.6*	.	.
CC(=O)c1ccccc1NC(=O)COC(=O)CSCC(=O)Nc1cc(C)on1	1.0	.	.	-1.3	17.6
COC(=O)c1cc2c(ccn2-c2ccc(F)cc2)n1Cc1ccc(OC(C)=O)cc1	14.0	-0.2	93.0*	57.7*	19.7
COCCCNC(=O)c1ccccc1Oc1ccccc1	-4.3	-0.3	5.1	-2.4	7.5
CC(C)c1ccc(S(=O)(=O)N2CCN(C(=O)C3CCCC3)CC2)cc1	7.7	.	.	7.2	23.4
CC(C)(Oc1ccc(Cl)cc1)C(=O)N(Cc1ccccc1)c1ccccn1	-3.7	0.1	87.0*	1.5	28.2
Cc1cc(NCCCCO)n2c(nc3ccccc32)c1C#N	-1.4	-0.2	11.0	4.0	-0.1
COc1nc(NCCc2ccc(OC)c(OC)c2)nc(Nc2ccccc2)n1	15.5	.	.	23.7	17.2
CCCc1nc2ccccc2c(=O)n1CC(=O)c1ccc(F)cc1	10.1	.	.	3.8	15.2
CCOC(=O)Cc1c(C)nc2cc(-c3ccc(Cl)cc3)[nH]n2c1=O	-0.1	0.4	-8.6	7.3	25.9
COCCNC(=O)CSc1ccc(C)cc1	-10.5	0.0	-6.3	-7.0	-1.1

Source: PubChem (several laboratories)
